Assay outcomes as filed in PubChem BioAssay.
PAFAH1B3 FP inh – PAFAH1B3 enzyme inhibitors, primary screen, biochemical, fluorescence polarization, human | Platelet-activating factor acetylhydrolase IB subunit alpha1 (Homo sapiens), Q15102 | AID 492972, 2010 | actives 0.28% (n = 340,000) | inhibition, % at 3.39 µM | recombinant PAFAH1B3, FP-rhodamine probe;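 active = inhibition above the screen-wide average of all tested compounds plus 3 SD, cut at about 25% in these data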;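 also: 0% = enzyme with DMSO only and 100% = wells lacking PAFAH1B3 protein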
PAFAH1B2 inh – PAFAH1B2 enzyme inhibitors, primary screen, biochemical, fluorescence polarization, human. Platelet-activating factor acetylhydrolase IB subunit alpha2 (Homo sapiens), P68402. recombinant PAFAH1B2, FP-rhodamine activity probe. inhibition, % at 3.39 µM. actives 1.2% (n = 340,000);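 active = inhibition above the mean of all tested compounds plus 3 SD, cut at about 24% in these data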;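 also: 0% = enzyme with DMSO and 100% = wells lacking PAFAH1B2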
pPAFAH FP inh – pPAFAH enzyme inhibitors, primary screen, biochemical, fluorescence polarization, human. recombinant pPAFAH, FP-rhodamine probe fluorescence polarization. inhibition, % at 3.39 µM. actives 1.5% (n = 330,000). AID 463082, 2010;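 active = inhibition above the mean inhibition across the screen plus 3 SD, cut at about 25% in these data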;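 also: inhibitors block binding of the rhodamine activity-based probe so polarization drops; 0% = enzyme with DMSO and 100% = wells lacking pPAFAH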
Target sequence (Q13093 whole entry, looked up): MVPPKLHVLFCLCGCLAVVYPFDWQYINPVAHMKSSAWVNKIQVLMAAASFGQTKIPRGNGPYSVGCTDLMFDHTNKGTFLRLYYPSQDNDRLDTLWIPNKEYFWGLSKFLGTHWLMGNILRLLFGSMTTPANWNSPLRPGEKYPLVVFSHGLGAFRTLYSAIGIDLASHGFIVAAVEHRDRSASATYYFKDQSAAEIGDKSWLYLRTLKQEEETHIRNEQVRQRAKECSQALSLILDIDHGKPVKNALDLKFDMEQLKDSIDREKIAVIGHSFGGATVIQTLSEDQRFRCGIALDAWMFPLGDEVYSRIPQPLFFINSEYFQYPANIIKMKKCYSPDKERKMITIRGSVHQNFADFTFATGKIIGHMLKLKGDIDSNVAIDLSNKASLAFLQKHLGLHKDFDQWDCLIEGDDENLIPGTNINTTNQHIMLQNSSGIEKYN
PAFAH2 inh – PAFAH2 enzyme inhibitors, primary screen, biochemical, fluorescence polarization, human; actives 0.99% (n = 340,000); AID 492956, 2010; recombinant PAFAH2, FP-rhodamine activity probe; Platelet-activating factor acetylhydrolase 2, cytoplasmic (Homo sapiens), Q99487; inhibition, % at 3.39 µM;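 active = inhibition above the mean over all tested compounds plus 3 SD, cut at about 30% in these data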;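 also: inhibitors block probe labeling of enzyme so polarization drops; 0% = enzyme with DMSO and 100% = wells lacking PAFAH2 protein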
Apaf1 inhib – inhibitors of human Apaf-1 apoptosome, primary screen, biochemical, DEVD-Rh110 fluorescence, uHTS | reconstituted apoptosome caspase-3 activity | inhibition, % at 20 µM | actives 0.71% (n = 330,000); active = inhibition of at least 40% at 20 µM;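 also: plate controls were DMSO wells for no effect and DEVD-CHO caspase inhibitor wells for full effect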
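Assay system – apoptosome proteins · Medium – Hepes buffer, pH 7.5 · Also added – cytochrome c with DEVD-Rh110 · Timing – 30 min compound preincubation, 50 min activation, room temperature · Detection – Rh110 fluorescence, excitation 480 nm, emission 540 nm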
PREPL inhibitor – PREPL enzyme inhibitors, primary screen, biochemical, fluorescence polarization | actives 0.68% (n = 320,000) | Prolyl endopeptidase-like (Homo sapiens), Q4J6C6 | recombinant PREPL, fluorescence polarization activity-based probe | AID 2751, 2010 | inhibition, % at 5.96 µM; in the data active = inhibition above about 43%;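 also: 0% = enzyme with DMSO and 100% = wells lacking enzyme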
The depositor's hits bear a star; nt = not tested or not shown. This is a sample that favours compounds with a hit; in the whole collection about 3.5% have one here.

SMILES	PAFAH1B3 FP inh	PAFAH1B2 inh	pPAFAH FP inh	PAFAH2 inh	Apaf1 inhib	PREPL inhibitor
CNCC(O)c1ccc(OC(=O)C(C)(C)C)c(OC(=O)C(C)(C)C)c1 (centres undefined)	1	27*	3	0	16	-4
CCC(C)C(NS(=O)(=O)c1ccc(C)cc1)C(=O)NCCCN1CCOCC1 (centres undefined)	5	0	2	3	-11	1
Cn1cc(Br)c(C(=O)NC(=S)Nc2ccc(S(N)(=O)=O)cc2)n1	2	2	-1	2	-12	7
CCN(CC)c1ccc(/C=C/c2cc(-c3ccccc3)c3ccccc3n2)cc1	4	-2	25*	-5	nt	4
O=C(O)c1ccccc1C(=O)Nc1ccc(-n2nccc2C(F)(F)F)cc1	7	-5	1	3	-19	-1
COc1cccc(C(=O)/C(C#N)=N/Nc2cccc(-c3ccnc(C)n3)c2)c1	6	4	32*	4	-12	10
COC(=O)[C@@H](Cc1ccccc1)NC(=O)Cn1cc(C)c(=O)[nH]c1=O	8	2	nt	-4	nt	nt
O=C(CC12CC3CC(CC(C3)C1)C2)Nc1c(F)cccc1F	12	13	5	4	2	0
Cc1nc(S/C(=C/c2ccc(-c3ccc(C(=O)O)cc3)o2)C(=O)O)n[nH]1	20	1	33*	14	-12	5
COc1cc(OC)cc(C(=O)OCC(=O)Nc2cccc(C(C)=O)c2)c1	6	4	1	7	6	5
CCc1cc(=O)oc2c(CN3CCCC3)c(O)c(Cl)cc12	4	1	5	0	-12	-2
COc1ccccc1CNC(=O)COC(=O)c1ccc2c(=O)n3c(nc2c1)CCCCC3	8	5	4	-5	-5	1
O=C(NNC(=O)c1ccccc1O)c1ccc(Cl)c(S(=O)(=O)N2CCc3ccccc32)c1	4	1	30*	14	12	3
O=c1[nH]c(CN2CCN(S(=O)(=O)c3ccc(Cl)cc3)CC2)nc2cc(Cl)ccc12	4	24*	-8	1	14	-5
COc1cccc(NC(=O)COC(=O)c2nc(Cl)ccc2Cl)c1	2	-5	9	-3	-7	3
c1csc(Cc2nn3c(-c4ccncc4)nnc3s2)c1	0	3	10	0	78*	18
CC(=O)Nc1ccc(NC(=O)CC2Nc3cccc4cccc(c34)NC2=O)cc1 (centres undefined)	7	5	20	5	96*	16
O=C1CCCc2c1cc(-c1ccccc1)n2-c1ccccc1	10	25*	5	3	10	4
Cc1cc(NC(=O)COc2ccccc2C)ccc1NC(=O)c1cccs1	4	-1	0	1	10	-6
O=C(c1cc(-c2ccco2)on1)N1CCc2ccccc2C1	-9	4	30*	0	3	-24
CC1CCN(c2ccccc2NC(=O)c2cc([N+](=O)[O-])ccc2N2CCOCC2)CC1	4	27*	2	-4	22	4
CC1CCN(S(=O)(=O)c2cccc(C(=O)N(Cc3ccccc3)c3ccccn3)c2)CC1	5	25*	0	3	18	4
O=c1c(OC2OC(CO)C(O)C(O)C2O)c(-c2ccc(O)c(O)c2)oc2cc(O)cc(O)c12 (centres undefined)	46*	3	29*	-7	9	9
CN(Cc1ccccc1F)C(=O)CNC(=O)Cc1cccc2ccccc12	0	2	3	-1	11	4
CCCCCCC[N+](CC)(CC)CCCCc1ccc(Cl)cc1	12	1	1	-2	39	26
